{"data": "Measured values of several laboratories", "target": "Activin receptor type-1-like (ACVRL1, Homo sapiens, UniProt P37023)", "note": "Protocols differ between the studies behind these lines."}
{"SMILES": "Nc1ncnc2occ(-c3ccc(NC(=O)Nc4cc(C(F)(F)F)ccc4F)cc3)c12", "read-out": "cell-free assay", "tested at": "20 µM", "quantity": "remaining signal", "result": "100%"}
{"SMILES": "CC(=O)c1c(NS(C)(=O)=O)c2cc(-c3ccc(Cl)cc3)c(-c3ccc(Cl)cc3Cl)nc2n(C)c1=O", "read-out": "cell-free assay", "method": "competition with immobilised ligand", "tested at": "1 µM", "quantity": "remaining binding", "result": "100%"}
{"SMILES": "CNC(=O)c1cc(Oc2ccc(NC(=O)Nc3ccc(Cl)c(C(F)(F)F)c3)cc2)ccn1", "read-out": "cell-free assay", "tested at": "0.5 µM", "quantity": "remaining signal", "result": "104%"}
{"SMILES": "CC(C)(O)[C@H]1CC[C@H](Nc2ccc3ncc(-c4cccc(C(F)(F)F)c4)n3n2)CC1", "read-out": "enzyme activity", "mode": "inhibitor", "tested at": "1 µM", "quantity": "remaining activity", "result": "66.7%"}
{"SMILES": "C[C@H](c1cccc(C#N)c1)n1cc(Cl)cc(C(N)=O)c1=N", "read-out": "cell-free assay", "method": "competition with immobilised ligand", "tested at": "1 µM", "quantity": "remaining binding", "result": "93%"}
{"SMILES": "CN1CC(Oc2cnc(C#N)cc2-c2ccn3nc(NC(=O)C4CC4)cc3c2)C1", "read-out": "enzyme activity", "mode": "inhibitor", "tested at": "1 µM", "quantity": "inhibition", "result": "4%"}
{"SMILES": "Cc1ccc(C(=O)Nc2ccc(CN3CCN(C)CC3)c(C(F)(F)F)c2)cc1C#Cc1cnc2cccnn12", "read-out": "cell-free assay", "tested at": "23.5 nM", "quantity": "remaining signal", "result": "100%"}
{"SMILES": "O=C1Nc2ccc(Cl)cc2C1=Cc1cc(Cl)c(O)c(Cl)c1", "read-out": "cell-free assay", "tested at": "0.5 µM", "quantity": "remaining signal", "result": "96.4%"}
{"SMILES": "CCCCN(CCCC)C(=O)CN1C[C@H](c2cc(OC)c3c(c2)OCO3)[C@@H](C(=O)O)[C@@H]1CC(C)(C)CCC", "read-out": "cell-free assay", "method": "competition with immobilised ligand", "tested at": "1 µM", "quantity": "remaining binding", "result": "100%"}
{"SMILES": "CC(C)(C)c1nc2c(s1)c1nc(N)ncc1c1ccc(NS(=O)(=O)c3c(F)cccc3F)c(F)c12", "read-out": "enzyme activity", "mode": "inhibitor", "method": "radiometric", "tested at": "1 µM", "quantity": "remaining activity", "result": "87%"}
{"SMILES": "CO[C@@H](C)c1c(Nc2ccc([C@H](N(C)C(=O)C3CCS(=O)(=O)CC3)C(F)(F)F)cc2)cnc2cc(Cl)nn12", "read-out": "cell-free assay", "method": "competition with immobilised ligand", "tested at": "1 µM", "quantity": "remaining binding", "result": "100%"}
{"SMILES": "COc1cc2c(N3CCN(C(=O)Nc4ccc(OC(C)C)cc4)CC3)ncnc2cc1OCCCN1CCCCC1", "read-out": "cell-free assay", "tested at": "0.5 µM", "quantity": "remaining signal", "result": "102%"}
{"SMILES": "N#Cc1ccc(Nc2ccc3[nH]c(=O)[nH]c3c2)c(Cl)c1", "read-out": "binding", "method": "competition with immobilised ligand", "tested at": "1 µM", "quantity": "remaining binding", "result": "100%"}
{"SMILES": "O=C(Nc1cnn(-c2csc(C(=O)NC3COC3)c2)c1)Nc1c(F)cccc1Cl", "read-out": "enzyme activity", "mode": "inhibitor", "tested at": "5 µM", "quantity": "remaining activity", "result": "120%"}
{"SMILES": "O=C1NC(=O)c2cc(Nc3ccc(F)cc3)c(Nc3ccc(F)cc3)cc21", "read-out": "cell-free assay", "tested at": "0.5 µM", "quantity": "remaining signal", "result": "95.9%"}
{"SMILES": "COc1cc(Cl)c(C(=O)N[C@@H](CN[C@H]2CC[C@@H](N)CC2)Cc2ccc(C#N)cc2)cc1-c1ccc(CN[C@H](C)c2ccc(C)cc2)o1", "read-out": "enzyme activity", "mode": "inhibitor", "tested at": "1 µM", "quantity": "remaining activity", "result": "123%"}
